Experimental data collected from several papers.
Each line is one published result; the experiments were not run side by side.
SLC22A11: Solute carrier family 22 member 11 (SLC22A11, Homo sapiens, UniProt Q9NSA0)
RIOK1: Serine/threonine-protein kinase RIO1 (RIOK1, Homo sapiens, UniProt Q9BRS2)
MINK1: Misshapen-like kinase 1 (MINK1, Homo sapiens, UniProt Q8N4C8)

O=C(O)CCc1nc(-c2ccccc2)c(-c2ccccc2)o1  inhibition (SLC22A11; transporter uptake, inhibitor; 25 µM): 81.6%
C[C@]1(O)CCCN(c2nc(Nc3ccc(S(=O)(=O)N[C@H]4CC[C@H](CN5CCN(c6ccc(C7CCC(=O)NC7=O)cc6F)CC5)CC4)cc3Cl)ncc2C(F)(F)F)C1 (stereo partly drawn)  remaining binding (RIOK1; binding, competition with immobilised ligand; 1 µM): 88%
O=C(ON1C(=O)CCC1=O)c1cc(C(F)(F)F)cc(C(F)(F)F)c1  kinact (CD209 antigen (CD209, Homo sapiens, UniProt Q9NNX6); cell-free assay; pH 7.4): 0.00574 s⁻¹
CCCc1nc2c(C)cc(-c3nc4ccccc4n3C)cc2n1Cc1ccc(-c2ccccc2C(=O)O)cc1  inhibition (SLC22A11; transporter uptake, inhibitor; 25 µM): 90.2%
NC/C(=C\F)COc1cccc(Cn2c(=S)[nH]c(=O)c3[nH]cnc32)c1  inhibition (Diamine oxidase [copper-containing] (AOC1, Homo sapiens, UniProt P19801); enzyme activity, inhibitor; 1 µM): 2.46%
COc1ccc2oc(-c3ccc4nc(N)oc4c3)c/c(=N\c3ccccc3NC(=O)CCN)c2c1  remaining binding (MINK1; binding; 1 µM): 103%
Cc1cc(S(=O)(=O)N[C@H]2CC[C@H](CN3CCN(c4ccc(C5CCC(=O)NC5=O)cc4F)CC3)CC2)ccc1Nc1ncc(C(F)(F)F)c(N2CCC[C@](C)(O)C2)n1 (stereo partly drawn)  remaining binding (STE20-like serine/threonine-protein kinase (SLK, Homo sapiens, UniProt Q9H2G2); binding, competition with immobilised ligand; 1 µM): 55%
C#Cc1cc(-c2cc(Nc3nc(N[C@@H](C)c4ccc(F)cn4)ncc3Cl)n[nH]2)ccc1C=O  inhibition (MINK1; enzyme activity, inhibitor; 0.2 µM): 55.9%
CC(=O)Oc1ccccc1C(=O)Nc1ncc([N+](=O)[O-])s1  inhibition (SLC22A11; transporter uptake, inhibitor; 25 µM): 76.5%
Cc1cc(O)c(-c2ccc([C@@H](C)CN(C)C)cc2)c2c1[nH]c(=O)c1sccc12  inhibition (Serine/threonine-protein kinase Nek8 (NEK8, Homo sapiens, UniProt Q86SG6); enzyme activity, inhibitor; 0.1 µM): 4.95%
CN(CCOc1ccc(CC2SC(=O)NC2=O)cc1)c1ccccn1 (stereo not drawn)  inhibition (SLC22A11; transporter uptake, inhibitor; 25 µM): 94.1%
CCN1/C(=C/C(C)=O)Sc2ccc(F)cc21  inhibition (5-hydroxytryptamine receptor 3A (HTR3A, Homo sapiens, UniProt P46098); ligand displacement, radioligand; 10 µM): 0%
C[C@]1(O)CCCN(c2nc(Nc3ccc(S(=O)(=O)N[C@H]4CC[C@H](CN5CCN(c6ccc(C7CCC(=O)NC7=O)cc6F)CC5)CC4)cc3F)ncc2C(F)(F)F)C1 (stereo partly drawn)  remaining binding (RIOK1; binding, competition with immobilised ligand; 1 µM): 100%
Cc1cc(F)cc2c(CCC(=O)N[C@@H]3C(=O)NC[C@H]3O)c(-c3ccc(F)cc3)[nH]c12  inhibition (Delta-type opioid receptor (OPRD1, Homo sapiens, UniProt P41143); cell-free assay; 10 µM): 1%
CC(C)n1c(/C=C/C(O)CC(O)CC(=O)O)c(-c2ccc(F)cc2)c2ccccc21 (stereo not drawn)  inhibition (SLC22A11; transporter uptake, inhibitor; 25 µM): 82%
C1=C/COCc2cc(ccc2OCCN2CCCC2)Nc2nccc(n2)-c2cccc(c2)COC/1  remaining binding (Tyrosine-protein kinase ABL1 (ABL1, Homo sapiens, UniProt P00519, T315I); binding; 0.1 µM): 13%
CCCCNc1ccc(C(=O)OCCN(C)C)cc1  inhibition (SLC22A11; transporter uptake, inhibitor; 25 µM): 80.3%
CCCCC(=O)Nc1ccc(-c2ccc3ncn(CCC)c(=O)c3c2)cn1  remaining binding (MINK1; binding, competition with immobilised ligand; 0.5 µM): 99%
